ChEMBL document CHEMBL2021856 (ACS Med Chem Lett, 2011)

Assays:
Assay type in all cases: functional, cell-based; call rule not given here
[1] = molecular target: T1, 5-hydroxytryptamine receptor 2A (Homo sapiens, UniProt P28223); experiment: Agonist activity at human 5HT2A receptor expressed in HEK293 cells assessed as calcium flux measured every sec for 3 mins by FLIPR assay
[2] = molecular target: T2, 5-hydroxytryptamine receptor 2B (Homo sapiens, UniProt P41595); experiment: Agonist activity at human 5HT2B receptor expressed in HEK293 cells assessed as calcium flux measured every sec for 3 mins by FLIPR assay
[3] = molecular target: T3, 5-hydroxytryptamine receptor 2C (Homo sapiens, UniProt P28335); experiment: Agonist activity at human 5HT2C receptor expressed in HEK293 cells assessed as calcium flux measured every sec for 3 mins by FLIPR assay
T3 sequence (P28335 whole entry): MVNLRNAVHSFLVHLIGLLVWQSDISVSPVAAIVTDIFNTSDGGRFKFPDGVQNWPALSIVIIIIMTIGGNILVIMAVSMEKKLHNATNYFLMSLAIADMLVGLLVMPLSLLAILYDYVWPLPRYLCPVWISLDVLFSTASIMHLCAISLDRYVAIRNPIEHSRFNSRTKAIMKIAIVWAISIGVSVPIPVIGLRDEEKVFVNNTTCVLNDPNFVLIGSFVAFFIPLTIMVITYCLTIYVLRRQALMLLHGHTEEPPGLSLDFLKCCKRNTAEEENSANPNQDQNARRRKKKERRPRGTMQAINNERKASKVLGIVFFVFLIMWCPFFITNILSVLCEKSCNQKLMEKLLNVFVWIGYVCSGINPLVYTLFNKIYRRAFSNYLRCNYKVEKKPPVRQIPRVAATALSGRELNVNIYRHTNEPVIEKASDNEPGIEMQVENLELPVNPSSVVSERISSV

[4] = molecular target: T4, 5-hydroxytryptamine receptor 2C (Homo sapiens) (UniProt P28335); experiment: Agonist activity at human 5HT2C receptor expressed in HEK293 cells assessed as calcium flux measured every sec for 3 mins by FLIPR assay relative to 5HT
T4 sequence (whole entry): T3 sequence (P28335 whole entry)
Method in brief: (§1)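 Calcium flux (Gαq-mediated) in HEK-293 cells stably expressing human 5-HT2A, 5-HT2B or 5-HT2C (INI isoform). […] Racemic trans mixtures were tested unless otherwise stated.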

[5] = molecular target: T2, 5-hydroxytryptamine receptor 2B; experiment: Agonist activity at human 5HT2B receptor expressed in HEK293 cells assessed as calcium flux measured every sec for 3 mins by FLIPR assay relative to 5HT; method in brief: as §1
[6] = molecular target: T1, 5-hydroxytryptamine receptor 2A; experiment: Agonist activity at human 5HT2A receptor expressed in HEK293 cells assessed as calcium flux measured every sec for 3 mins by FLIPR assay relative to 5HT; method in brief: as §1

T1 sequence (P28223 whole entry): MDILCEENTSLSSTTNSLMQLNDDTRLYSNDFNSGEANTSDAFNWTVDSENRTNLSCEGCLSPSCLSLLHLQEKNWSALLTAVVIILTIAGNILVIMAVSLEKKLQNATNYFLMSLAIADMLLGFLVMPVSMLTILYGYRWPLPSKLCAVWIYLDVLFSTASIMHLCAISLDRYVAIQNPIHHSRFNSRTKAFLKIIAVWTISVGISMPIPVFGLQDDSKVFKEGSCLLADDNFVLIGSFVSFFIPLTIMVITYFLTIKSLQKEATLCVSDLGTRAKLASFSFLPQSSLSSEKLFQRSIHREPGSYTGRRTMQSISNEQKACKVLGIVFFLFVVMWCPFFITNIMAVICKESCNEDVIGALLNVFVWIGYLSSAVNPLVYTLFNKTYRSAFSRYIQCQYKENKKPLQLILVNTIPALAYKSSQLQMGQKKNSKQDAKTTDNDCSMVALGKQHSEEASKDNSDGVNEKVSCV
T2 sequence (P41595 whole entry): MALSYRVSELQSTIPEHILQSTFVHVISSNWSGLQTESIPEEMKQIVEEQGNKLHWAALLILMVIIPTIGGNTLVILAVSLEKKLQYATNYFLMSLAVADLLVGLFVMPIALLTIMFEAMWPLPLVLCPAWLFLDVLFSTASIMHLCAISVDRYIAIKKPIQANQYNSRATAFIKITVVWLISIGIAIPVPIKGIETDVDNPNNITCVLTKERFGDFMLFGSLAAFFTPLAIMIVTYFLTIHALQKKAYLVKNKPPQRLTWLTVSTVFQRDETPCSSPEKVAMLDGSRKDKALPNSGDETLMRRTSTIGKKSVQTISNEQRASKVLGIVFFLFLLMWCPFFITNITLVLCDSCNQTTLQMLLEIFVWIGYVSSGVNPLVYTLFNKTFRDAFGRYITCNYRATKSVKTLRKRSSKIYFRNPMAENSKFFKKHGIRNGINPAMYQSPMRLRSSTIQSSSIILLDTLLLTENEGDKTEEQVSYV

| SMILES | EC50 ([1]; hek293) | EC50 ([2]; hek293) | EC50 ([3]; hek293) | EC50 ([3]; read-out: EC50) [nM] | Emax [4] [%] | EC50 ([2]; read-out: EC50) [nM] | Emax [5] [%] | EC50 ([1]; read-out: EC50) [nM] | Emax [6] [%] |
| --- | --- | --- | --- | --- | --- | --- | --- | --- | --- |
| Cc1ccc(OCC(C)C)c([C@H]2C[C@@H]2CN)c1.Cl (racemic) | Not Active | Not Active | Not Active |  |  |  |  |  |  |
| COc1ccc(-c2cccc(C)c2)cc1[C@H]1C[C@@H]1CN.Cl (racemic) | Not Active | Not Active |  | 8710 | 69 |  |  |  |  |
| CCCOc1ccccc1[C@H]1C[C@@H]1CN.Cl (racemic) | Not Active |  |  | 24 | 70 | 304 | 16 |  |  |
| COc1ccc(-c2ccccc2)cc1[C@H]1C[C@@H]1CN.Cl (racemic) | Not Active | Not Active |  | 3800 | 64 |  |  |  |  |
| NC[C@H]1C[C@@H]1c1cc(F)ccc1OCC1CC1 |  |  |  | 21 |  | 289 |  | 894 |  |
| COc1ccc(-c2ccc(C)cc2)cc1[C@H]1C[C@@H]1CN.Cl (racemic) | Not Active | Not Active | Not Active |  |  |  |  |  |  |
| Cl.NC[C@H]1C[C@@H]1c1ccccc1OCC1CCCCC1 (racemic) | Not Active | Not Active | Not Active |  |  |  |  |  |  |
| COc1ccc(-c2ccccc2C)cc1[C@H]1C[C@@H]1CN.Cl (racemic) | Not Active | Not Active |  | 3470 | 67 |  |  |  |  |
| Cl.NC[C@H]1C[C@@H]1c1ccccc1OCC1CCC1 (racemic) | Not Active | Not Active |  | 1210 | 31 |  |  |  |  |
| CCOc1ccccc1[C@H]1C[C@@H]1CN (racemic) |  |  |  | 18 | 99 | 331 | 48 | 3020 | 64 |
| Cl.NC[C@H]1C[C@@H]1c1ccccc1OCc1ccccc1 (racemic) | Not Active |  |  | 304 | 74 | 1080 | 20 |  |  |
| COc1ccc(-c2ccccc2F)cc1[C@H]1C[C@@H]1CN.Cl (racemic) | Not Active | Not Active |  | 3310 | 69 |  |  |  |  |
| NC[C@H]1C[C@@H]1c1ccccc1OCC1CC1 |  |  |  |  | 61 |  |  |  |  |
| CCCCOc1ccc(C)cc1[C@H]1C[C@@H]1CN.Cl (racemic) | Not Active | Not Active | Not Active |  |  |  |  |  |  |
| CCCCc1ccc(-c2ccc(OC)c([C@H]3C[C@@H]3CN)c2)cc1.Cl (racemic) | Not Active | Not Active | Not Active |  |  |  |  |  |  |
| COc1ccc(-c2cccc(F)c2)cc1[C@H]1C[C@@H]1CN.Cl (racemic) | Not Active | Not Active |  | 7240 | 59 |  |  |  |  |
| CCCCCOc1ccccc1[C@H]1C[C@@H]1CN.Cl (racemic) | Not Active | Not Active | Not Active |  |  |  |  |  |  |
| COc1ccc(-c2ccc(F)cc2)cc1[C@H]1C[C@@H]1CN.Cl (racemic) | Not Active | Not Active |  | 2190 | 83 |  |  |  |  |
| CC(C)COc1ccccc1[C@H]1C[C@@H]1CN.Cl (racemic) | Not Active | Not Active |  | 254 | 84 |  |  |  |  |
| Cl.NC[C@H]1C[C@@H]1c1ccccc1OCC1CC1 (racemic) | Not Active | Not Active |  |  |  |  |  |  |  |
| NC[C@H]1C[C@@H]1c1ccccc1OCC1CC1 (racemic) |  |  |  |  | 60 |  |  |  |  |
| Cl.NC[C@@H]1C[C@H]1c1ccccc1OCC1CC1 | Not Active | Not Active |  | 978 | 51 |  |  |  |  |
